Measured values taken from ChEMBL document CHEMBL4665810, “Aryloxy Diester Phosphonamidate Prodrugs of Phosphoantigens (ProPAgens) as Potent Activators of Vγ9/Vδ2 T-Cell Immune Responses” (J Med Chem, 2020).
The source made the active and inactive calls. The calls are words filed in the database; no cut-off is given here.

Key:
[1] = Stability of compound in human serum at 5 mg and measured at 30 mins interval for up to 12 hrs by 31PNMR analysis; assay type: ADME, cell-free
In short: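 Compound, 5.0 mg in DMSO/D2O, with control 31P NMR recorded at 37 °C. Freshly thawed human serum then added and 31P NMR spectra recorded at 37 °C every 30 min over 12 h.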

[2] = molecular target: T1, Butyrophilin subfamily 3 member A1 (Homo sapiens, UniProt O00481); assay: Binding affinity to BTN3A1 in human PBMC-derived Vgamma9/Vdelta2 T cells assessed as increase in CD69/CD25 level incubated for overnight by flow cytometric analysis; assay type: tissue-based, Vgamma9Vdelta2 T cell
In short: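 Healthy-donor PBMCs, 5 × 10^5 cells per well, stimulated with compounds over 10 pM to 100 μM, or 1 aM to 100 μM in a separate run. Incubated overnight at 37 °C/5% CO2. Vγ9+Vδ2+ cells gated within live CD3+ cells by flow cytometry and scored as % CD69+CD25+.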
Target sequence in this assay (O00481 whole entry): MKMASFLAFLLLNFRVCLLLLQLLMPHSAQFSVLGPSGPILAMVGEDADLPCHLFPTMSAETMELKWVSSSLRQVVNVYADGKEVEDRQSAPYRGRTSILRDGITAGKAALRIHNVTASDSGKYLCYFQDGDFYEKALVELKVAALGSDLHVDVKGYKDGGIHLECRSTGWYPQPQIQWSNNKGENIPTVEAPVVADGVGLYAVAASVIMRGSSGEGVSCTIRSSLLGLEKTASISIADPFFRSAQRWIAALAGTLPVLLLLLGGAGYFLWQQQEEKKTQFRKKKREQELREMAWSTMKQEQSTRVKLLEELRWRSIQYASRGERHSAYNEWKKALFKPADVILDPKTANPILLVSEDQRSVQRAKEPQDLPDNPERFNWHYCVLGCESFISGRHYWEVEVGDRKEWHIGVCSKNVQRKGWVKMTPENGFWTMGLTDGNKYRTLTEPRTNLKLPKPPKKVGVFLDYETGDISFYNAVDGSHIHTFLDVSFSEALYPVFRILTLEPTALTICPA

[3] = molecular target: T1, Butyrophilin subfamily 3 member A1; assay: (§1) Binding affinity to BTN3A1 in human PBMC-derived Vgamma9/Vdelta2 T cells assessed as induction of Vgamma9/Vdelta2 T cell mediated T-24 cell lysis co-expressing GFP at 10 pM preincubated 4 hrs followed by compound washout and subsequent Vgamma9Vdelta2 T cell addition at 1:1 effector/target ratio and measured after 18 hrs by fluorescence based assay; assay type: tissue-based
In short: (§2)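 T24 bladder carcinoma cells made GFP+ by retroviral transduction. Targets pulsed 4 h with 10 pM compound, washed three times in RPMI, then cocultured 18 h at 37 °C with Vγ9Vδ2 T-cells expanded 14 days from donor PBMCs (5 μM zoledronate, 100 U/mL IL2 every 2–3 days). % killing = eFluor780+ GFP+ of all GFP+ T24 cells, by flow cytometry. Basal untreated-target killing subtracted; mean ± SE, n = 3.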
Target sequence in this assay (O00481 30-513 limits assumed): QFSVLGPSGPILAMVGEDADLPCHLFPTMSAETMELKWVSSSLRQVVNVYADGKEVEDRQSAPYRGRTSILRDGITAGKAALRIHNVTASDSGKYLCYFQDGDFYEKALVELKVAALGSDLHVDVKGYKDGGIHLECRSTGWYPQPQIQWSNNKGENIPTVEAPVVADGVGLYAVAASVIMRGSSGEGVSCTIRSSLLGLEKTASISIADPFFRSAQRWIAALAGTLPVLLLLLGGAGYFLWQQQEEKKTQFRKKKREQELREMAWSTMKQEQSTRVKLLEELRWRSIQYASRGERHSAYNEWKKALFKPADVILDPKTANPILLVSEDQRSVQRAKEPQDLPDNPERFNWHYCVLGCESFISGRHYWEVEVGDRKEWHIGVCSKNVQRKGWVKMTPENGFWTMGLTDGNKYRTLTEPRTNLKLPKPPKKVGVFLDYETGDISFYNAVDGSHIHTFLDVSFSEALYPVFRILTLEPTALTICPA

[4] = tested on: CD8-positive T cell; assay: Activation of human PBMC derived CD-8 positive cells assessed as increase in alphabeta T cells at 0.1 to 10000 nM by Alexa Flour A88a staining based flow cytometry; assay type: functional; conditions: dose nM 0.1-10000
[5] = tested on: T-24; assay: Cytotoxicity against human T-24 cells co-expressing GFP assessed as reduction in cell viability at 10 pM after 4 hrs by eFluor 780 fixable viability dye based fluorescence assay; conditions: t-24, 4 h
In short: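 GFP+ T24 cells pulsed 4 h with 10 pM compound, washed, and held 18 h at 37 °C without effector cells (0:1 ratio). Dead targets measured by flow cytometry as eFluor780+ GFP+ fraction of total GFP+ T24 cells; mean ± SE, n = 3.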

[6] = molecular target: T1, Butyrophilin subfamily 3 member A1; assay: Potency index, ratio of HMBPP EC50 to test compound EC50 for activation of BTN3A1 in human PBMC-derived Vgamma9/Vdelta2 T cells; assay type: tissue-based; conditions: Vgamma9Vdelta2 T cell
Target sequence in this assay (O00481 30-513 limits assumed): as above

[7] = molecular target: T1, Butyrophilin subfamily 3 member A1; assay: as §1, with “8:1” for “1:1”; assay type: tissue-based; in short: as §2
Target sequence in this assay (O00481 30-513 limits assumed): as above

[8] = molecular target: T1, Butyrophilin subfamily 3 member A1; assay: Binding affinity to BTN3A1 in human PBMC-derived Vgamma9/Vdelta2 T cells; assay type: tissue-based, Vgamma9Vdelta2 T cell
Target sequence in this assay (O00481 whole entry): as the sequence (O00481 whole entry) above

[9] = Half life in human serum at 5 mg and measured up to 12 hrs by 31PNMR analysis; assay type: ADME, cell-free
In short: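 Prodrug (5.0 mg) dissolved in DMSO/D2O; control 31P NMR spectrum recorded at 37 °C, then freshly thawed human serum added. 31P NMR spectra acquired at 37 °C every 30 min over 12 h to follow the prodrug signals.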

[10] = Drug metabolism assessed as recombinant carboxypeptidase Y (unknown origin)-mediated metabolite C formation and measured up to 15 hrs by HPLC analysis; assay type: ADME; conditions: human
[11] = Drug metabolism assessed as recombinant carboxypeptidase Y (unknown origin)-mediated metabolite C formation and measured up to 15 hrs by LC-MS analysis; assay type: ADME; conditions: human
[12] = Drug metabolism assessed as recombinant carboxypeptidase Y (unknown origin)-metabolite C formation at 3 mg measured at 1 hr interval for […] by 31PNMR analysis; assay type: ADME, Homo sapiens
In short: (§3)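 Compound, 3.0 mg in acetone-d6, mixed with TRIZMA buffer pH 7.6. Control 31P NMR taken at 25 °C, then carboxypeptidase Y (0.1 mg in TRIZMA) added. Spectra recorded at 25 °C after 10 min and then every 1 h for 12 h.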

[13] = Drug metabolism assessed as recombinant carboxypeptidase Y (unknown origin)-mediated hydrolysis of ester motif at 3 mg measured at 1 hr interval […] by 31PNMR analysis; assay type: ADME, Homo sapiens; in short: as §3

| SMILES | EC50 [2] [nM] | Activity [3] | Activity [5] | Activity [7] | further results |
| --- | --- | --- | --- | --- | --- |
| COC(=O)[C@H](C)NP(=O)(Oc1ccccc1)C(F)(F)C/C=C(\C)CO (some centres undefined) | 0.728 | – | – | – | Stabilty [1]: Stable |
| COC(=O)[C@H](C)NP(=O)(CC/C=C(\C)CO)Oc1ccccc1 (some centres undefined) | 0.617 | – | – | – | – |
| C/C(=C\CC(F)(F)P(=O)(N[C@@H](C)C(=O)OCc1ccccc1)Oc1ccccc1)CO (some centres undefined) | – | Active | Non-Toxic | Active | Activity [4]: inactive; Ratio EC50 [6]: 15000 |
| C/C(=C\CCP(=O)(N[C@@H](C)C(=O)OC(C)(C)C)Oc1ccccc1)CO (some centres undefined) | 73.4 | Active | Non-Toxic | Active | – |
| C/C(=C\CCP(=O)(N[C@@H](C)C(=O)OC(C)C)Oc1ccccc1)CO (some centres undefined) | 0.519 | – | – | – | – |
| O=P(O)(O)C(O)(Cn1ccnc1)P(=O)(O)O [ZOLEDRONIC ACID] | 3060 | – | – | – | – |
| C/C(=C\CCP(=O)(N[C@@H](C)C(=O)OCc1ccccc1)Oc1ccccc1)CO (some centres undefined) | – | Active | Non-Toxic | Active | Stabilty [1]: Stable; Activity [4]: inactive; Ratio EC50 [6]: 15000 |
| O=P(O)(O)C(O)(Cc1cccnc1)P(=O)(O)O [RISEDRONIC ACID] | – | – | – | – | EC50 [8]: 80 nM |
| C/C(=C\CC(F)(F)P(=O)(N[C@@H](C)C(=O)OC(C)(C)C)Oc1ccccc1)CO (some centres undefined) | 25.8 | Active | Non-Toxic | Active | – |
| C/C(=C\COP(=O)(O)OP(=O)(O)O)CO | – | Active | Non-Toxic | Active | half-life [9]: > 12 h |
| C/C(=C\CC(F)(F)P(=O)(N[C@@H](C)C(=O)OC(C)C)Oc1ccccc1)CO (some centres undefined) | 0.759 | – | – | – | Drug metabolism [10]: Metabolite_Detected; Drug metabolism [11]: Metabolite_Detected; Drug metabolism [12]: Metabolite_Detected; Drug metabolism [13]: Metabolite_Detected |
